# Laboratory results taken from PMC3689924 (Pharmacology, 2012).
# “And” between values parts separate entries of the source, which are not always exact repeats. Equal entries are not always repeated. “Also recorded” adds a separate entry of the source. Where two headings read alike, the source gives them in different places.
# Key:
# [1] = format: in vivo, human; settings: for t½: terminal elimination
# How it was run: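 Healthy males (n=5 per dose group). Vehicle stock of 20% ethanol/80% propylene glycol, diluted to 0.6 mg/ml in 5% dextrose, infused i.v. at 375 ml/h to target dose. Heparinised blood taken pre-dose, at 25/50/75% and end of infusion, then to 1440 min. Plasma methanol-precipitated, C18 HPLC-MS, calibration 0.005–5 μg/ml, LLOQ 5 ng/ml. Cmax observed; AUC0-n, Vss, CL, t½ calculated.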
# [2] = tested on: Pgp at the human BBB; settings: cited from earlier work
# [3] = tested on: Pgp; settings: 2 mg/kg dose; cited from earlier work
# [4] = tested on: breast cancer resistance protein (BCRP); settings: at low concentrations; cited from earlier work
# [5] = Safety and tolerability of single i.v. doses of TQD in healthy volunteers; format: in vivo, human
# How it was run: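 15 healthy males were given single i.v. infusions at 4, 6 or 8 mg/kg and kept on the ward under continuous observation until 24 h after infusion end. Blood pressure, heart rate and ECG were recorded repeatedly over the first 24 h. Monitoring included clinical chemistry, coagulation, haematology and adverse events. Physical examination, vital signs, AE check, and blood and urine analysis were repeated within one week.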
# [6] = tested on: Pgp; settings: at low concentrations; cited from earlier work
# [7] = format: in vitro ADME, human; settings: for TQD concentration in plasma after storage: mean±SD of four determinations
# How it was run: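 Plasma was spiked at 0.1, 0.5 and 2.0 μg/ml and split into 16 aliquots per level. Four aliquots were analysed by HPLC at once as the baseline. The rest were stored 24 h, 1 month or 3 months at RT, 4°C, −20°C or −80°C, then quantified. Results are given as mean of four determinations and percent of baseline; stability criterion was 95%.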
# [8] = 4 mg/kg BW i.v. infusion, individual subjects 1-5
# [9] = 6 mg/kg BW i.v. infusion, individual subjects 6-10
# [10] = 8 mg/kg BW i.v. infusion, individual subjects 11-15
# [11] = single i.v. doses up to 8 mg/kg BW
compound,measurement,setting,value
"COc1cc2c(cc1OC)CN(CCc1ccc(NC(=O)c3cc(OC)c(OC)cc3NC(=O)c3cnc4ccccc4c3)cc1)CC2 [TQD, tariquidar]",CL,[1]; [8],11.29 L/h and 7.39 L/h and 9.22 L/h and 10.11 L/h
same,Vss,[1]; [8],530 L and 571 L and 384 L and 445 L
same,tmax,[1]; [8],1.38 h and 1.45 h and 1.55 h and 1.40 h
same,t½,[1]; [8],33 h and 55 h and 30 h and 31 h
same,CL,[1]; [9],13.99 L/h and 15.15 L/h and 13.53 L/h and 11.35 L/h
same,Vss,[1]; [9],645 L and 509 L and 680 L and 312 L and 559 L
same,tmax,[1]; [9],2.45 h and 1.83 h and 2.23 h
same,t½,[1]; [9],34 h and 26 h and 33 h and 16 h and 35 h
same,CL,[1]; [10],15.41 L/h and 16.21 L/h and 20.85 L/h and 22.15 L/h
same,Vss,[1]; [10],521 L and 667 L and 380 L and 616 L
same,tmax,[1]; [10],2.42 h and 2.28 h and 2.70 h and 2.26 h
same,Cmax,"[1]; 8 mg/kg BW i.v. infusion, individual subjects 11-15, plasma",1920 ng/mL and 1050 ng/mL and 1870 ng/mL and 1660 ng/mL
same,t½,[1]; [10],21 h and 25 h and 30 h and 14 h
same,concentration of possible metabolites in plasma samples,"[1]; all plasma samples, 4-8 mg/kg i.v.",below the detection limit; also recorded: could not detect any metabolites
same,dose dependency of plasma exposure AUC0-n,[1]; dose range from 2 to 8 mg/kg i.v.,largely increase linearly
same,increase in (R)-[11C]verapamil brain distribution,"[2]; 8 mg/kg TQD dose, healthy subjects, PET",3 fold
same,inhibition of Pgp at the human BBB,"[2]; 8 mg/kg TQD dose, plateau in concentration-response curve",complete inhibition
same,EC50,[2]; read-out: half-maximum effect concentration (EC50) for functional inhibition of Pgp at the human BBB,669 nM
same,inhibition of Pgp-mediated rhodamine 123 efflux from CD56-positive lymphocytes,[3],fully inhibit
same,transport by breast cancer resistance protein (BCRP),[4],transported
same,cases of metallic taste in the mouth,"[5]; 15 subjects, 4-8 mg/kg i.v.",five cases
same,"heart rate, blood pressure and ECG",[5]; during and after TQD administration,did not significantly change
same,dose limiting toxicities,"[5]; single i.v. doses 4, 6, 8 mg/kg",No dose limiting toxicities
same,serious or severe AEs,[5]; [11],no serious or severe AEs
same,tolerability,[5]; [11],generally well tolerated
same,"blood chemistries, complete blood count and coagulation",[5]; whole study period,No subject had any significant change
same,transport by Pgp,[6],transported
same,percent of baseline,"[7]; 0.1 μg/ml, 4°C, 1 month",7.2%
same,TQD concentration in plasma after storage,"[7]; 0.1 μg/ml, 4°C, 1 month",0.007 ± 0.001 µg/mL
same,percent of baseline,"[7]; 0.1 μg/ml, 4°C, 3 months",3.1%
same,TQD concentration in plasma after storage,"[7]; 0.1 μg/ml, 4°C, 3 months",0.003 ± 0.000 µg/mL
same,percent of baseline,"[7]; 0.1 μg/ml, 4°C, 24 h",99%
same,TQD concentration in plasma after storage,"[7]; 0.1 μg/ml, 4°C, 24 h",0.099 ± 0.003 µg/mL
same,percent of baseline,"[7]; 0.1 μg/ml, RT, 1 month",8.6%
same,TQD concentration in plasma after storage,"[7]; 0.1 μg/ml, RT, 1 month",0.008 ± 0.000 µg/mL
same,percent of baseline,"[7]; 0.1 μg/ml, RT, 3 months",3.0%
same,TQD concentration in plasma after storage,"[7]; 0.1 μg/ml, RT, 3 months",0.003 ± 0.000 µg/mL
same,percent of baseline,"[7]; 0.1 μg/ml, RT, 24 h",100%
same,TQD concentration in plasma after storage,"[7]; 0.1 μg/ml, RT, 24 h",0.10 ± 0.004 µg/mL
same,percent of baseline,"[7]; 0.1 μg/ml, −20°C, 1 month",73.9%
same,TQD concentration in plasma after storage,"[7]; 0.1 μg/ml, −20°C, 1 month",0.073 ± 0.005 µg/mL
same,percent of baseline,"[7]; 0.1 μg/ml, −20°C, 3 months",40.8%
same,TQD concentration in plasma after storage,"[7]; 0.1 μg/ml, −20°C, 3 months",0.041 ± 0.004 µg/mL
same,percent of baseline,"[7]; 0.1 μg/ml, −20°C, 24 h",100%
same,TQD concentration in plasma after storage,"[7]; 0.1 μg/ml, −20°C, 24 h",0.10 ± 0.002 µg/mL
same,percent of baseline,"[7]; 0.1 μg/ml, −80°C, 1 month",78.1%
same,TQD concentration in plasma after storage,"[7]; 0.1 μg/ml, −80°C, 1 month",0.078 ± 0.006 µg/mL
same,percent of baseline,"[7]; 0.1 μg/ml, −80°C, 3 months",69.1%
same,TQD concentration in plasma after storage,"[7]; 0.1 μg/ml, −80°C, 3 months",0.069 ± 0.005 µg/mL
same,percent of baseline,"[7]; 0.1 μg/ml, −80°C, 24 h",98%
same,TQD concentration in plasma after storage,"[7]; 0.1 μg/ml, −80°C, 24 h",0.098 ± 0.003 µg/mL
same,percent of baseline,"[7]; 0.5 μg/ml, 4°C, 1 month",11.2%
same,TQD concentration in plasma after storage,"[7]; 0.5 μg/ml, 4°C, 1 month",0.056 ± 0.003 µg/mL
same,percent of baseline,"[7]; 0.5 μg/ml, 4°C, 3 months",3.4%
same,TQD concentration in plasma after storage,"[7]; 0.5 μg/ml, 4°C, 3 months",0.017 ± 0.001 µg/mL
same,percent of baseline,"[7]; 0.5 μg/ml, 4°C, 24 h",102%
same,TQD concentration in plasma after storage,"[7]; 0.5 μg/ml, 4°C, 24 h",0.51 ± 0.023 µg/mL
same,percent of baseline,"[7]; 0.5 μg/ml, RT, 3 months",1.7%
same,TQD concentration in plasma after storage,"[7]; 0.5 μg/ml, RT, 3 months",0.008 ± 0.001 µg/mL
same,percent of baseline,"[7]; 0.5 μg/ml, RT, 24 h",98%
same,TQD concentration in plasma after storage,"[7]; 0.5 μg/ml, RT, 24 h",0.49 ± 0.033 µg/mL
same,percent of baseline,"[7]; 0.5 μg/ml, −20°C, 1 month",77.6%
same,TQD concentration in plasma after storage,"[7]; 0.5 μg/ml, −20°C, 1 month",0.38 ± 0.021 µg/mL
same,percent of baseline,"[7]; 0.5 μg/ml, −20°C, 3 months",36.4%
same,TQD concentration in plasma after storage,"[7]; 0.5 μg/ml, −20°C, 3 months",0.18 ± 0.014 µg/mL
same,percent of baseline,"[7]; 0.5 μg/ml, −20°C, 24 h",99%
same,TQD concentration in plasma after storage,"[7]; 0.5 μg/ml, −20°C, 24 h",0.49 ± 0.014 µg/mL
same,percent of baseline,"[7]; 0.5 μg/ml, −80°C, 1 month",82.3%
same,TQD concentration in plasma after storage,"[7]; 0.5 μg/ml, −80°C, 1 month",0.41 ± 0.030 µg/mL
same,percent of baseline,"[7]; 0.5 μg/ml, −80°C, 3 months",53.9%
same,TQD concentration in plasma after storage,"[7]; 0.5 μg/ml, −80°C, 3 months",0.27 ± 0.023 µg/mL
same,percent of baseline,"[7]; 0.5 μg/ml, −80°C, 24 h",100%
same,TQD concentration in plasma after storage,"[7]; 0.5 μg/ml, −80°C, 24 h",0.50 ± 0.025 µg/mL
same,percent of baseline,"[7]; 2.0 μg/ml, 4°C, 1 month",9.5%
same,TQD concentration in plasma after storage,"[7]; 2.0 μg/ml, 4°C, 1 month",0.19 ± 0.004 µg/mL
same,percent of baseline,"[7]; 2.0 μg/ml, 4°C, 3 months",5.6%
same,TQD concentration in plasma after storage,"[7]; 2.0 μg/ml, 4°C, 3 months",0.11 ± 0.006 µg/mL
same,percent of baseline,"[7]; 2.0 μg/ml, 4°C, 24 h",98.5%
same,TQD concentration in plasma after storage,"[7]; 2.0 μg/ml, 4°C, 24 h",1.97 ± 0.050 µg/mL
same,percent of baseline,"[7]; 2.0 μg/ml, RT, 1 month",9.1%
same,TQD concentration in plasma after storage,"[7]; 2.0 μg/ml, RT, 1 month",0.18 ± 0.003 µg/mL
same,percent of baseline,"[7]; 2.0 μg/ml, RT, 3 months",2.8%
same,TQD concentration in plasma after storage,"[7]; 2.0 μg/ml, RT, 3 months",0.054 ± 0.004 µg/mL
same,percent of baseline,"[7]; 2.0 μg/ml, RT, 24 h",101%
same,TQD concentration in plasma after storage,"[7]; 2.0 μg/ml, RT, 24 h",2.02 ± 0.081 µg/mL
same,percent of baseline,"[7]; 2.0 μg/ml, −20°C, 1 month",75.8%
same,TQD concentration in plasma after storage,"[7]; 2.0 μg/ml, −20°C, 1 month",1.51 ± 0.065 µg/mL
same,percent of baseline,"[7]; 2.0 μg/ml, −20°C, 3 months",48.3%
same,TQD concentration in plasma after storage,"[7]; 2.0 μg/ml, −20°C, 3 months",0.97 ± 0.084 µg/mL
same,percent of baseline,"[7]; 2.0 μg/ml, −20°C, 24 h",99%
same,TQD concentration in plasma after storage,"[7]; 2.0 μg/ml, −20°C, 24 h",1.98 ± 0.075 µg/mL
same,percent of baseline,"[7]; 2.0 μg/ml, −80°C, 1 month",80.6%
same,TQD concentration in plasma after storage,"[7]; 2.0 μg/ml, −80°C, 1 month",1.62 ± 0.068 µg/mL
same,percent of baseline,"[7]; 2.0 μg/ml, −80°C, 3 months",61.5%
same,TQD concentration in plasma after storage,"[7]; 2.0 μg/ml, −80°C, 3 months",1.23 ± 0.056 µg/mL
same,percent of baseline,"[7]; 2.0 μg/ml, −80°C, 24 h",100.5%
same,TQD concentration in plasma after storage,"[7]; 2.0 μg/ml, −80°C, 24 h",2.01 ± 0.064 µg/mL
same,concentration dependency of degradation rate in plasma,"[7]; 0.1, 0.5 and 2.0 μg/ml",No concentration dependency
same,stability in plasma on storage longer than 24 h,"[7]; 1 month, 3 months, even at −80°C",pronounced degradation
same,stability in plasma (criterion 95%),"[7]; 24 h at RT, 4°C, −20°C and −80°C",stable
same,concentration remaining relative to original values,[7]; one month at −20°C,74-78%
same,concentration remaining relative to original values,[7]; one month at −80°C,78-82%
same,concentration remaining relative to original concentration,[7]; one month of storage at RT or at 4°C,approximately 10%
